Results published in the M2OR odorant receptor database.
Positions count from the first letter of the chain named.

How the values were obtained:
Conditions in all cases: stereoisomer not certain
OR1L3 (Homo sapiens) = target: T1, OR1L3 (Homo sapiens) (UniProt Q8NH93)
T1 sequence (whole entry): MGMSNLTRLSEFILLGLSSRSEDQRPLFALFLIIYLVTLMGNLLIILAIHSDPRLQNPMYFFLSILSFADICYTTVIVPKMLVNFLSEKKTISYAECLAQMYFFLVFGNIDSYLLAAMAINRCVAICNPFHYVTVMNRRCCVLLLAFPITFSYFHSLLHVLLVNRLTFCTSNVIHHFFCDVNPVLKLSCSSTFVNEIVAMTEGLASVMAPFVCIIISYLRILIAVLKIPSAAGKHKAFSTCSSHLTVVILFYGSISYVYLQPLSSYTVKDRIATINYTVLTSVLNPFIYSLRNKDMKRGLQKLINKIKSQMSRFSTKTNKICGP
How it was run: (§1)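 Whether a receptor–molecule pair is responsive (active) rests on the original authors' judgment that its measured signal was statistically different from baseline. Pairs without that judgment are non-responsive (inactive). Sources used varied assay methods, commonly transient luciferase assays in mammalian cell lines.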

OR1L4 (Homo sapiens) = target: T2, OR1L4 (Homo sapiens) (UniProt Q8NGR5)
T2 sequence (whole entry): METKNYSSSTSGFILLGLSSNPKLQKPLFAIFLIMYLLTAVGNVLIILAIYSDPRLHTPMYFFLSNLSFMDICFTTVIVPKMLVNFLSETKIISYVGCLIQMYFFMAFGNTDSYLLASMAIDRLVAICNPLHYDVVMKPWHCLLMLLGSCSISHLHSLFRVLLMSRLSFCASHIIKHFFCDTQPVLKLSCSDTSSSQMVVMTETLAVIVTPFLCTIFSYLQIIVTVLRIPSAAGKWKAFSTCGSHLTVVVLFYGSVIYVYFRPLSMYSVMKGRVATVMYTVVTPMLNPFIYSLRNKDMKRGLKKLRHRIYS
How it was run: as §1

OR1L4 = system: T3, OR1L4
T3 sequence (whole entry): T2 sequence (whole entry) with G234R
How it was run: as §1

OR1L6 (Homo sapiens) = target: T4, OR1L6 (Homo sapiens) (UniProt Q8NGR2)
T4 sequence (whole entry): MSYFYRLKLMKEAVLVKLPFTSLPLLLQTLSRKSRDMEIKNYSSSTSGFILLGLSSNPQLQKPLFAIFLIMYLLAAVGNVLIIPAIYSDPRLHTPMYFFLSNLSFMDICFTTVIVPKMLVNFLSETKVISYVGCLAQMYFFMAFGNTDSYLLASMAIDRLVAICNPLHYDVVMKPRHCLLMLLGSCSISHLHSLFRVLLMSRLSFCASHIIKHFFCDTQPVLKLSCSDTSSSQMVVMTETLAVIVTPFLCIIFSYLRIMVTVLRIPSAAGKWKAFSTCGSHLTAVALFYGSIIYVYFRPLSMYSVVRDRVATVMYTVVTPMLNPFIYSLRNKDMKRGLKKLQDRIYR
How it was run: as §1

OR1L8 (Homo sapiens) = target: T5, OR1L8 (Homo sapiens) (UniProt Q8NGR8)
T5 sequence (whole entry): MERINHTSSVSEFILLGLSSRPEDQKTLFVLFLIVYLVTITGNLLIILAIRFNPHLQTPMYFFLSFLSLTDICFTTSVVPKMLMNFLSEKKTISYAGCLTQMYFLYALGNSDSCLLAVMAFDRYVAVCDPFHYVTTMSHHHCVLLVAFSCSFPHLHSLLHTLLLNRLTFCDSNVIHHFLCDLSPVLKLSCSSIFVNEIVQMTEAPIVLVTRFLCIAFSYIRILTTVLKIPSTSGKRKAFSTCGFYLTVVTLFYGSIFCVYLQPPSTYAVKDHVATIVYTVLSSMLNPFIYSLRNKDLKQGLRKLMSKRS
How it was run: as §1

OR1L8 T27P R211P = system: T6, OR1L8 T27P R211P
T6 sequence (whole entry): T5 sequence (whole entry) with T27P, R211P
How it was run: as §1

OR1M1 (Homo sapiens) = target: T7, OR1M1 (Homo sapiens) (UniProt Q8NGA1)
T7 sequence (whole entry): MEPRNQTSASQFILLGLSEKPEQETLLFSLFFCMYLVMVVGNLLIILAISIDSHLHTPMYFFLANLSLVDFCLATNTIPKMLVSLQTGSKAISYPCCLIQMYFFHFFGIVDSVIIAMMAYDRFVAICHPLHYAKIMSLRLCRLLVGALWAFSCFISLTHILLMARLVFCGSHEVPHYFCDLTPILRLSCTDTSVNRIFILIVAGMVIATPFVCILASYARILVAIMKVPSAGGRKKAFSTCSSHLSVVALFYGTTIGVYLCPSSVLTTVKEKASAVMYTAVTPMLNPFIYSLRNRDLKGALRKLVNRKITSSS
How it was run: as §1

OR1N1 (Homo sapiens) = target: T8, OR1N1 (Homo sapiens) (UniProt Q8NGS0)
T8 sequence (whole entry): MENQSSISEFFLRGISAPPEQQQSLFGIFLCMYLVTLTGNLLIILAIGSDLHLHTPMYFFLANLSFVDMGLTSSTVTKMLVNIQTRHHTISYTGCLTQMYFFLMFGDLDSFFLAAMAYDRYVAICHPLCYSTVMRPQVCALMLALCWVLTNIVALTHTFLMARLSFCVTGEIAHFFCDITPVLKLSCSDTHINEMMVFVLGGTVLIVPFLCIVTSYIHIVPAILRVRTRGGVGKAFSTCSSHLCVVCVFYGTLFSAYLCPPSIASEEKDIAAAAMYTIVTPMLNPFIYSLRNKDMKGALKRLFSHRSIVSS
How it was run: as §1

OR1N2 W37R = system: T9, OR1N2 W37R
T9 sequence (whole entry): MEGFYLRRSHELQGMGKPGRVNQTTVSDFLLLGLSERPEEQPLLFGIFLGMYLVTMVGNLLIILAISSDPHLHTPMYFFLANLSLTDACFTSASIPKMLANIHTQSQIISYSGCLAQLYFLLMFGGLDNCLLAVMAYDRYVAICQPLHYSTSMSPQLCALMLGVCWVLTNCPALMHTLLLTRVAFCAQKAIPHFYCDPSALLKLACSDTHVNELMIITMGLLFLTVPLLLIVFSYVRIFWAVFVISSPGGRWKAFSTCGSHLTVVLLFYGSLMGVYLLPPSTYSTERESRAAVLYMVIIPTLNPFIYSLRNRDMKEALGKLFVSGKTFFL
How it was run: as §1

OR1L6 = system: T10, OR1L6
T10 sequence (whole entry): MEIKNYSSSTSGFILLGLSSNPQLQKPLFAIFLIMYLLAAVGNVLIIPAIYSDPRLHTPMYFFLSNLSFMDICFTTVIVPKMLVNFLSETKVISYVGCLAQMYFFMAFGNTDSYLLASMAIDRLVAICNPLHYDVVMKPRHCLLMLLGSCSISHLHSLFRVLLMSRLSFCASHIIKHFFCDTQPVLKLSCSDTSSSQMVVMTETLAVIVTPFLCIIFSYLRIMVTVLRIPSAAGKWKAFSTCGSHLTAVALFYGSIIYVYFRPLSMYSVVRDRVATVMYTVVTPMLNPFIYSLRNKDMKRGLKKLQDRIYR
How it was run: as §1

Measured: odorant receptor agonist call;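 also: active if original authors judged signal statistically different from baseline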

CC=CC(=O)C1C(C)=CCCC1(C)C (stereo unspecified)
active: OR1L3 (Homo sapiens)

CCCCCCC=CCCC=O
inactive: OR1L3 (Homo sapiens) | OR1L4 (Homo sapiens) | OR1L4 | OR1L6 (Homo sapiens) | OR1L8 (Homo sapiens) | OR1L8 T27P R211P | OR1M1 (Homo sapiens) | OR1N1 (Homo sapiens) | OR1N2 W37R

CC1CCCCCCCCCCCCC(=O)C1 (stereo unspecified)
inactive: OR1L3 (Homo sapiens) | OR1L4 (Homo sapiens) | OR1L6 (Homo sapiens) | OR1L8 (Homo sapiens) | OR1M1 (Homo sapiens) | OR1N1 (Homo sapiens)

CCC1OC(C)=C(O)C1=O (stereo unspecified)
inactive: OR1L3 (Homo sapiens) | OR1L4 (Homo sapiens) | OR1L4 | OR1L6 | OR1L8 (Homo sapiens) | OR1L8 T27P R211P | OR1M1 (Homo sapiens) | OR1N1 (Homo sapiens) | OR1N2 W37R

CCC(=O)C=CC1C(C)=CCCC1(C)C (stereo unspecified)
inactive: OR1L3 (Homo sapiens)

Cc1cnc(C)c(C)n1
inactive: OR1L3 (Homo sapiens) | OR1L4 (Homo sapiens) | OR1L4 | OR1L6 | OR1L8 (Homo sapiens) | OR1L8 T27P R211P | OR1M1 (Homo sapiens) | OR1N1 (Homo sapiens) | OR1N2 W37R

COc1ccc(C)cc1
inactive: OR1L3 (Homo sapiens)

CC1=C(O)C(=O)OC1C (stereo unspecified)
inactive: OR1L3 (Homo sapiens) | OR1L4 (Homo sapiens) | OR1L4 | OR1L6 | OR1L8 (Homo sapiens) | OR1L8 T27P R211P | OR1M1 (Homo sapiens) | OR1N1 (Homo sapiens) | OR1N2 W37R

CCC(S)C(C)CO (stereo unspecified)
inactive: OR1L3 (Homo sapiens) | OR1L4 (Homo sapiens) | OR1L6 (Homo sapiens) | OR1L8 (Homo sapiens) | OR1M1 (Homo sapiens) | OR1N1 (Homo sapiens)

CC1CC(C)(c2ccccc2)CO1 (stereo unspecified)
inactive: OR1L3 (Homo sapiens)

O=C([O-])CCCCCCCC(=O)[O-].[H+].[H+]
inactive: OR1N1 (Homo sapiens)

CC(=O)c1c(C)c([N+](=O)[O-])c(C(C)(C)C)c([N+](=O)[O-])c1C
inactive: OR1L3 (Homo sapiens) | OR1L4 (Homo sapiens) | OR1L6 (Homo sapiens) | OR1L8 (Homo sapiens) | OR1M1 (Homo sapiens) | OR1N1 (Homo sapiens)

OCc1ccccc1
inactive: OR1L3 (Homo sapiens)

CC(CO)CS (stereo unspecified)
inactive: OR1L3 (Homo sapiens) | OR1L4 (Homo sapiens) | OR1L6 (Homo sapiens) | OR1L8 (Homo sapiens) | OR1M1 (Homo sapiens) | OR1N1 (Homo sapiens)

CCCCC(S)C(C)CO (stereo unspecified)
inactive: OR1L3 (Homo sapiens) | OR1L4 (Homo sapiens) | OR1L6 (Homo sapiens) | OR1L8 (Homo sapiens) | OR1M1 (Homo sapiens) | OR1N1 (Homo sapiens)

CCCC(S)CCOC(C)=O (stereo unspecified)
inactive: OR1L3 (Homo sapiens) | OR1L4 (Homo sapiens) | OR1L4 | OR1L6 | OR1L8 (Homo sapiens) | OR1L8 T27P R211P | OR1M1 (Homo sapiens) | OR1N1 (Homo sapiens) | OR1N2 W37R

CCCCCC(=O)C(C)C(C)=O (stereo unspecified)
inactive: OR1L3 (Homo sapiens) | OR1L4 (Homo sapiens) | OR1L6 (Homo sapiens) | OR1L8 (Homo sapiens) | OR1M1 (Homo sapiens) | OR1N1 (Homo sapiens)

CC1=C(O)C(=O)C(C)O1 (stereo unspecified)
inactive: OR1L3 (Homo sapiens) | OR1L4 (Homo sapiens) | OR1L4 | OR1L6 | OR1L8 (Homo sapiens) | OR1L8 T27P R211P | OR1M1 (Homo sapiens) | OR1N1 (Homo sapiens) | OR1N2 W37R

C=CC(C)(O)CCC=C(C)CCC=C(C)C (stereo unspecified)
inactive: OR1L3 (Homo sapiens)

CC1=NC(C)C(C)S1 (stereo unspecified)
inactive: OR1L3 (Homo sapiens) | OR1L4 (Homo sapiens) | OR1L4 | OR1L6 | OR1L8 (Homo sapiens) | OR1L8 T27P R211P | OR1M1 (Homo sapiens) | OR1N1 (Homo sapiens) | OR1N2 W37R

CCCCCC(S)C(C)CO (stereo unspecified)
inactive: OR1L3 (Homo sapiens) | OR1L4 (Homo sapiens) | OR1L6 (Homo sapiens) | OR1L8 (Homo sapiens) | OR1M1 (Homo sapiens) | OR1N1 (Homo sapiens)

CCC1OC(=O)C(O)=C1C (stereo unspecified)
inactive: OR1L3 (Homo sapiens) | OR1L4 (Homo sapiens) | OR1L4 | OR1L6 | OR1L8 (Homo sapiens) | OR1L8 T27P R211P | OR1M1 (Homo sapiens) | OR1N1 (Homo sapiens) | OR1N2 W37R
